# Reference: ChEMBL document CHEMBL3612020
# Tests used:
# D-amino-acid oxidase [1] = molecular target: T1, D-amino-acid oxidase (Homo sapiens, UniProt P14920); test: Inhibition of recombinant human DAAO expressed in HEK cells using D-serine as substrate assessed as formation of alpha-keto acid, ammonia, […] after 20 mins by horseradish peroxidase/o-phenylenediamine-based assay; design: species or system HEK293
# In short: (§1)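 Human DAAO from HEK cells: lysate in 50 mM Tris pH 8.5 with 100 µM FAD, sonicated, then ion-exchange purified with a 0–0.5 M NaCl gradient. […] Enzyme set to give 2.0 mOD/min uninhibited. Rate read as absorbance change at 411 nm. Mean ± SD of ≥4 experiments in most cases.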
# D-amino-acid oxidase [2] = molecular target: T1, D-amino-acid oxidase; test: Inhibition of DAAO (unknown origin); in short: as §1
# T1 sequence (P14920 whole entry): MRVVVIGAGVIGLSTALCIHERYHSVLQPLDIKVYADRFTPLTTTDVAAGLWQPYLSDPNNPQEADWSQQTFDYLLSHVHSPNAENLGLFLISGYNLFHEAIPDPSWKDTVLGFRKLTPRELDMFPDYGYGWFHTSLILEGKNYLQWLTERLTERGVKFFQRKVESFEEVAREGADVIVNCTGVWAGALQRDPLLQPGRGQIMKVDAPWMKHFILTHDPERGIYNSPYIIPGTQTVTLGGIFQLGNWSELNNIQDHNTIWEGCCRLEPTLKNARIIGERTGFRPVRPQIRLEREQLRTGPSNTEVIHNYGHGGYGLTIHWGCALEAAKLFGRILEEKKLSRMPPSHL
Structure (SMILES),IC50 (D-amino-acid oxidase [1]) [nM],IC50 (D-amino-acid oxidase [2]) [nM]
COc1cccc(CCn2nc(O)c(=O)[nH]c2=O)c1,120,–
O=c1[nH]c(=O)n(CCn2cnc3ccccc32)nc1O,440,–
Cc1ccc(CCn2nc(O)c(=O)[nH]c2=O)cc1,90,–
O=c1[nH]c(=O)n(CCc2cccc(C(F)(F)F)c2)nc1O,100,–
CC(C)CCn1nc(O)c(=O)[nH]c1=O,260,–
CO/N=C(\C(=O)N[C@@H]1C(=O)N2C(C(=O)O)=C(CSc3nc(=O)c(=O)[nH]n3C)CS[C@H]12)c1csc(N)n1 [CEFTRIAXONE],–,10000
O=c1[nH]c(=O)n(CCc2ccc(F)cc2)nc1O,50,–
O=c1[nH]c(=O)n(-c2ccccc2)nc1O,> 100000,–
COc1ccc(CCn2nc(O)c(=O)[nH]c2=O)cc1,120,–
O=c1[nH]c(=O)n(CCn2ccc3cccnc32)nc1O,310,–
O=c1[nH]c(=O)n(CCn2cccn2)nc1O,330,–

# Second part, the compound after the results:
IC50 (D-amino-acid oxidase [1]) [nM],IC50 (D-amino-acid oxidase [2]) [nM],Structure (SMILES)
1700,–,O=c1[nH]c(=O)n(CCCc2ccccc2)nc1O
90,–,O=c1[nH]c(=O)n(CCc2ccccc2O)nc1O
5100,–,O=c1[nH]c(=O)n(Cc2ccccc2)nc1O
270,–,COc1ccccc1CCn1nc(O)c(=O)[nH]c1=O
40,–,O=c1[nH]c(=O)n(CCc2ccc(Cl)cc2)nc1O
110,–,O=c1[nH]c(=O)n(CCc2ccc(O)cc2)nc1O
